# Experimental data reported in ChEMBL document CHEMBL4049451, “Exploring the Role of N6-Substituents in Potent Dual Acting 5'-C-Ethyltetrazolyladenosine Derivatives: Synthesis, Binding, Functional Assays, and Antinociceptive Effects in Mice ∇” (J Med Chem, 2017).
# Experiments:
# Adenosine receptor A3 [1] = target: T1, Adenosine receptor A3 (Rattus norvegicus, UniProt P28647); assay: Displacement of [3H]NECA from recombinant rat adenosine A3 receptor expressed in CHO cell membranes after 3 hrs by microbeta scintillation counting
# T1 sequence (P28647 whole entry): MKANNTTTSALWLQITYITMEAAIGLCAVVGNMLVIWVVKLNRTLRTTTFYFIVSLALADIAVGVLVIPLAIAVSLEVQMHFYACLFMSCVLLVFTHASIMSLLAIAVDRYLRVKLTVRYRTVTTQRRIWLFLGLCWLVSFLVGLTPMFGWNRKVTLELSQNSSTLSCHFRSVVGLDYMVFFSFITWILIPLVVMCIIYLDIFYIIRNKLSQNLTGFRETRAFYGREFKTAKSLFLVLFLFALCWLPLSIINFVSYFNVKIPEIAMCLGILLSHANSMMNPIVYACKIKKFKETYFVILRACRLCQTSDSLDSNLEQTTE
# Procedure, shortened: (§1)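 CHO membranes with stable human A1, A2A, A3 or rat A3 (1000g then 100 000g spin, stored -80 °C). Competition: hA1 1 nM [3H]CCPA, nonspecific with 1 mM theophylline; hA2A 10 nM [3H]NECA; hA3 1 nM [3H]HEMADO; rA3 30 nM [3H]NECA; latter three nonspecific with 100 μM R-PIA.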
# Adenosine receptor A1 [2] = target: T2, Adenosine receptor A1 (Homo sapiens, UniProt P30542); assay: Agonist activity at recombinant human adenosine A1 receptor expressed in CHO cell membranes assessed as inhibition of forskolin-stimulated adenylyl cyclase activity after 10 mins in presence of [alpha-32P]ATP; format: functional, cell-based
# T2 sequence (P30542 whole entry): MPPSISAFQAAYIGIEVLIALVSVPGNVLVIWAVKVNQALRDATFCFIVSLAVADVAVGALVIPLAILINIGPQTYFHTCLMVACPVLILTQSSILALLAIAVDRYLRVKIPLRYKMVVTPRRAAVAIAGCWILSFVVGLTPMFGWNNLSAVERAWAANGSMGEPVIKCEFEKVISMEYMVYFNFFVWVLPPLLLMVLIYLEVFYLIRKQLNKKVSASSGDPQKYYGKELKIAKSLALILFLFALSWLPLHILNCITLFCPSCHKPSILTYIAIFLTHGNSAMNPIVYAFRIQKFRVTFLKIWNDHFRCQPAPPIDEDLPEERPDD
# Procedure, shortened: (§2)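 hA1 in CHO cell membranes (single high-speed spin, resuspended in 50 mM Tris/HCl pH 7.4, used immediately); agonist inhibition of forskolin-stimulated adenylyl cyclase; efficacy relative to CCPA as reference full agonist (100%). Geometric means with 95% confidence intervals, n = 3.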
# Adenosine receptor A1 [3] = target: T2, Adenosine receptor A1; assay: Displacement of [3H]CCPA from recombinant human adenosine A1 receptor expressed in CHO cell membranes after 3 hrs by microbeta scintillation counting; procedure, shortened: as §1
# Adenosine receptor A2a [4] = target: T3, Adenosine receptor A2a (Homo sapiens, UniProt P29274); assay: Displacement of [3H]NECA from recombinant human adenosine A2A receptor expressed in CHO cell membranes after 3 hrs by microbeta scintillation counting; procedure, shortened: as §1
# T3 sequence (P29274 whole entry): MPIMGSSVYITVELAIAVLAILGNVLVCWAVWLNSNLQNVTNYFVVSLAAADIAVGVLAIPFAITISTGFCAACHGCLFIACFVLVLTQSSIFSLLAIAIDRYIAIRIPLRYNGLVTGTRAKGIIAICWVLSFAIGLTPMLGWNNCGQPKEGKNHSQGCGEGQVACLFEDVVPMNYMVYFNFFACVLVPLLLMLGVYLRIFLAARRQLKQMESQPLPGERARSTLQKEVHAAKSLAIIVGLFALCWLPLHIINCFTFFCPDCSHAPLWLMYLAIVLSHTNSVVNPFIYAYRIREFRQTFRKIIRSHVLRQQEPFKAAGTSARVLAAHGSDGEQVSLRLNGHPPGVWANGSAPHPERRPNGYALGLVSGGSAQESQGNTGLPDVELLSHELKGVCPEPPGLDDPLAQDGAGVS
# Adenosine receptor A3 [5] = target: T4, Adenosine receptor A3 (Homo sapiens, UniProt P0DMS8); assay: Displacement of [3H]HEMADO from recombinant human adenosine […] receptor expressed in CHO cell membranes after 3 hrs by microbeta scintillation counting; procedure, shortened: as §1
# T4 sequence (P0DMS8 whole entry): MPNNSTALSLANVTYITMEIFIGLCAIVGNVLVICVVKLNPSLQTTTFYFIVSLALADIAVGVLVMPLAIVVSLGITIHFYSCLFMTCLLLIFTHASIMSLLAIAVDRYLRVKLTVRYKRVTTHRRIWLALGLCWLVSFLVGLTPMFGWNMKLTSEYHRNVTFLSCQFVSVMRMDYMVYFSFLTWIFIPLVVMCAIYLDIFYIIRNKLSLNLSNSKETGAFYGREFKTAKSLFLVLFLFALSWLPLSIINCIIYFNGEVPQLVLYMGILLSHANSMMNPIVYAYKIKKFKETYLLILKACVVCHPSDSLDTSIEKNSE
# Adenosine receptor A2a [6] = target: T3, Adenosine receptor A2a; assay: Agonist activity at recombinant human adenosine A2A receptor expressed in CHO cell membranes assessed as stimulation of adenylyl cyclase activity by [alpha-32P]ATP assay; format: functional, cell-based
# Procedure, shortened: (§3)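 hA2A or hA2B in CHO cell membranes (one high-speed spin, pellet in 50 mM Tris/HCl pH 7.4, used immediately); agonist stimulation of adenylyl cyclase gives EC50; partial agonism judged as efficacy against 100 μM NECA as full agonist. Geometric means, 95% confidence intervals, n = 3.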
# Adenosine receptor A2b = target: T5, Adenosine receptor A2b (Homo sapiens, UniProt P29275); assay: Agonist activity at recombinant human adenosine A2B receptor expressed in CHO cell membranes assessed as stimulation of adenylyl cyclase activity by [alpha-32P]ATP assay; format: functional, cell-based; procedure, shortened: as §3
# T5 sequence (P29275 whole entry): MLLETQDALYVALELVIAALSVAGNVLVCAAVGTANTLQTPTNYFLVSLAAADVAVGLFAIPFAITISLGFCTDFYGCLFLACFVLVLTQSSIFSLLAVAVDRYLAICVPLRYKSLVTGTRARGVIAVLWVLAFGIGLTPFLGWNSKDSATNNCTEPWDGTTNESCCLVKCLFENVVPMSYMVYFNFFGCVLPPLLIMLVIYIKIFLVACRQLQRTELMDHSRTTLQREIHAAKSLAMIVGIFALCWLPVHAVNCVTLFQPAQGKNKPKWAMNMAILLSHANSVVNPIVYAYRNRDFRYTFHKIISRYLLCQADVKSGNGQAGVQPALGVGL
# Adenosine receptor A3 [7] = target: T4, Adenosine receptor A3; assay: Antagonist activity at recombinant human adenosine A3 receptor expressed in CHO cell membranes assessed as reversal of NECA-mediated inhibition of adenylyl cyclase activity after 10 mins by [alpha-32P]ATP assay; format: functional, cell-based
# [8] = target: T6, Adenosine receptor A1 (Homo sapiens) (UniProt P30542); assay: Agonist activity at recombinant human adenosine A1 receptor expressed in CHO cell membranes assessed as inhibition of forskolin-stimulated adenylyl cyclase activity after 10 mins relative to CCPA; format: functional, cell-based; procedure, shortened: as §2
# T6 sequence (whole entry): T2 sequence (P30542 whole entry)
# Adenosine receptor A2a [9] = target: T3, Adenosine receptor A2a; assay: Agonist activity at recombinant human adenosine A2A receptor expressed in CHO cell membranes assessed as stimulation of adenylyl cyclase activity relative to NECA; format: functional, cell-based; procedure, shortened: as §3
# [10] = target: T7, Adenosine receptor A2b (Homo sapiens) (UniProt P29275); assay: Agonist activity at recombinant human adenosine A2B receptor expressed in CHO cell membranes assessed as stimulation of adenylyl cyclase activity relative to NECA; format: functional, cell-based; procedure, shortened: as §3
# T7 sequence (whole entry): T5 sequence (P29275 whole entry)
# Homo sapiens [11] = species: Homo sapiens; assay: Selectivity ratio of Ki for recombinant human adenosine A2A receptor expressed in CHO cell membranes to Ki for recombinant human adenosine A1 receptor expressed in CHO cell membranes; format: cell-based; procedure, shortened: as §1
# Homo sapiens [12] = species: Homo sapiens; assay: Selectivity ratio of Ki for recombinant human adenosine A2A receptor expressed in CHO cell membranes to Ki for recombinant human adenosine A3 receptor expressed in CHO cell membranes; format: cell-based; procedure, shortened: as §1
# [13] = target: Adenosine receptors; A1 & A3 (Homo sapiens) (UniProt P30542+P0DMS8); assay: Selectivity ratio of Ki for recombinant human adenosine A3 receptor expressed in CHO cell membranes to Ki for recombinant human adenosine A1 receptor expressed in CHO cell membranes; format: cell-based; procedure, shortened: as §1
Compound,Ki (Adenosine receptor A3 [1]) [nM],EC50 (Adenosine receptor A1 [2]) [nM],Ki (Adenosine receptor A1 [3]) [nM],Ki (Adenosine receptor A2a [4]) [nM],Ki (Adenosine receptor A3 [5]) [nM],EC50 (Adenosine receptor A2a [6]) [nM],EC50 (Adenosine receptor A2b) [nM],EC50 (Adenosine receptor A3 [7]) [nM],Efficacy [8] [%],Efficacy (Adenosine receptor A2a [9]) [%],Efficacy [10] [%],Ratio Ki (Homo sapiens [11]),Ratio Ki (Homo sapiens [12]),Ratio Ki [13]
CCn1nnc([C@H]2O[C@@H](n3cnc4c(N)nc(Cl)nc43)[C@H](O)[C@@H]2O)n1,212,–,–,–,–,–,–,–,–,–,–,–,–,–
CCn1nnc([C@H]2O[C@@H](n3cnc4c(NCc5cccc(Cl)c5)nc(Cl)nc43)[C@H](O)[C@@H]2O)n1,–,116,2.71,110,0.387,16,2390,7.61,> 90,> 90,> 90,40,282,0.14
CCn1nnc([C@H]2O[C@@H](n3cnc4c(NCc5cccc(Br)c5)nc(Cl)nc43)[C@H](O)[C@@H]2O)n1,–,72.8,1.79,58.2,0.345,13.3,1650,9.64,> 90,> 90,> 90,32,171,0.19
CCn1nnc([C@H]2O[C@@H](n3cnc4c(N)ncnc43)[C@H](O)[C@@H]2O)n1,228,–,–,–,–,–,–,–,–,–,–,–,–,–
CCn1nnc([C@H]2O[C@@H](n3cnc4c(NCc5ccc(Cl)cc5F)nc(Cl)nc43)[C@H](O)[C@@H]2O)n1,–,539,17.6,881,5.17,96.5,> 30000,105,> 90,> 90,> 90,50,170,0.29
CCn1nnc([C@H]2O[C@@H](n3cnc4c(NCc5ccco5)nc(Cl)nc43)[C@H](O)[C@@H]2O)n1,–,341,7.64,663,1.31,60.2,2570,52.4,> 90,> 90,> 90,87,506,0.17
CCn1nnc([C@H]2O[C@@H](n3cnc4c(NC5CC5)nc(Cl)nc43)[C@H](O)[C@@H]2O)n1,–,7.21,0.538,274,0.461,21.5,677,14.1,–,–,–,509 to 510,596,0.86
CCn1nnc([C@H]2O[C@@H](n3cnc4c(NCC5CC5)nc(Cl)nc43)[C@H](O)[C@@H]2O)n1,–,7.21,0.454,329,0.313,28.6,1960,14.4,> 90,> 90,> 90,725,1100,0.66
CCn1nnc([C@H]2O[C@@H](n3cnc4c(Nc5ccc(Cl)cc5F)ncnc43)[C@H](O)[C@@H]2O)n1,21.4,–,–,–,–,–,–,–,–,–,–,–,–,–
CCn1nnc([C@H]2O[C@@H](n3cnc4c(NC)nc(Cl)nc43)[C@H](O)[C@@H]2O)n1,600,–,–,–,–,–,–,–,–,–,–,–,–,–
CCn1nnc([C@H]2O[C@@H](n3cnc4c(NCc5cccc(F)c5)nc(Cl)nc43)[C@H](O)[C@@H]2O)n1,–,239,6.04,242,0.806,31.3,2230,31.5,> 90,> 90,> 90,40,299,0.13
CCn1nnc([C@H]2O[C@@H](n3cnc4c(NCc5cccs5)nc(Cl)nc43)[C@H](O)[C@@H]2O)n1,–,222,6.02,286,1.59,38.4,2140,44.7,> 90,> 90,> 90,47,180,0.26
